In ChEMBL document CHEMBL4689842, “EUbOPEN Chemogenomics Library wave 1” (2021):

Test system: U2OS
Assay: Multiplex assay against U2OS
Format: toxicity, cell-based
Conditions: human
Procedure, shortened: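 At seeding, live cells were stained with Hoechst33342, BioTracker Green Microtubule Cytoskeleton Dye, MitoTracker Red and Annexin V Alexa Fluor 680. After compound addition they were imaged on a CQ1 microscope at 37°C and 5% CO2, and CellPathfinder machine-learning gating sorted them into Hoechst high-intensity objects or normal cells, with normal cells further split into healthy, pyknosed or fragmented nuclei and pyknosed cells into mitotic or apoptotic. Tubulin, mitochondrial-mass and membrane-permeability phenotypes are given as per cents of cells with healthy nuclei.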

[1] = 12 h, 1 µM, compound concentration 1 uM, replicate 1
[2] = 12 h, 1 µM, compound concentration 1 uM, replicate 2
[3] = 12 h, 10 µM, compound concentration 10 uM, replicate 1
[4] = 12 h, 10 µM, compound concentration 10 uM, replicate 2
[5] = 24 h, 1 µM, compound concentration 1 uM, replicate 1
[6] = 24 h, 1 µM, compound concentration 1 uM, replicate 2
[7] = 24 h, 10 µM, compound concentration 10 uM, replicate 1
[8] = 24 h, 10 µM, compound concentration 10 uM, replicate 2
[9] = 48 h, 1 µM, compound concentration 1 uM, replicate 1
[10] = 48 h, 1 µM, compound concentration 1 uM, replicate 2
[11] = 48 h, 10 µM, compound concentration 10 uM, replicate 1
[12] = 48 h, 10 µM, compound concentration 10 uM, replicate 2

Cn1nc(C(F)(F)F)cc1-c1cnc(N2CCc3cc(S(=O)(=O)Nc4c(F)cc(Cl)cc4F)cc(N4CCCC4=O)c32)nc1 [TP-020]
Population Apoptotic (%) [1]: 27%
Population Fragmented Nuclei (%) [1]: 4%
Population Healthy Nuclei (%) [1]: 88%
Population Hoechst High Intensity Objects (%) [1]: 4%
Population Membrane Permeable-Phenotype (%) [1]: 17%
Population Mitochondria Different-Phenotype (%) [1]: 18%
Population Mitotic Cells (%) [1]: 72%
Population Normal (%) [1]: 95%
Population Pyknosed Nuclei (%) [1]: 6%
Population Tubulin-Different-Phenotype (%) [1]: 10%
Total Cell Count [1]: 139
Population Apoptotic (%) [2]: 0%
Population Fragmented Nuclei (%) [2]: 14%
Population Healthy Nuclei (%) [2]: 79%
Population Hoechst High Intensity Objects (%) [2]: 15%
Population Membrane Permeable-Phenotype (%) [2]: 15%
Population Mitochondria Different-Phenotype (%) [2]: 15%
Population Mitotic Cells (%) [2]: 100%
Population Normal (%) [2]: 84%
Population Pyknosed Nuclei (%) [2]: 5%
Population Tubulin-Different-Phenotype (%) [2]: 15%
Total Cell Count [2]: 134
Population Apoptotic (%) [3]: 50%
Population Fragmented Nuclei (%) [3]: 3%
Population Healthy Nuclei (%) [3]: 93%
Population Hoechst High Intensity Objects (%) [3]: 4%
Population Membrane Permeable-Phenotype (%) [3]: 11%
Population Mitochondria Different-Phenotype (%) [3]: 23%
Population Mitotic Cells (%) [3]: 50%
Population Normal (%) [3]: 95%
Population Pyknosed Nuclei (%) [3]: 3%
Population Tubulin-Different-Phenotype (%) [3]: 22%
Total Cell Count [3]: 196
Population Apoptotic (%) [4]: 16%
Population Fragmented Nuclei (%) [4]: 8%
Population Healthy Nuclei (%) [4]: 81%
Population Hoechst High Intensity Objects (%) [4]: 5%
Population Membrane Permeable-Phenotype (%) [4]: 10%
Population Mitochondria Different-Phenotype (%) [4]: 31%
Population Mitotic Cells (%) [4]: 83%
Population Normal (%) [4]: 94%
Population Pyknosed Nuclei (%) [4]: 9%
Population Tubulin-Different-Phenotype (%) [4]: 26%
Total Cell Count [4]: 133
Population Apoptotic (%) [5]: 20%
Population Fragmented Nuclei (%) [5]: 2%
Population Healthy Nuclei (%) [5]: 90%
Population Hoechst High Intensity Objects (%) [5]: 2%
Population Membrane Permeable-Phenotype (%) [5]: 12%
Population Mitochondria Different-Phenotype (%) [5]: 10%
Population Mitotic Cells (%) [5]: 80%
Population Normal (%) [5]: 97%
Population Pyknosed Nuclei (%) [5]: 7%
Population Tubulin-Different-Phenotype (%) [5]: 16%
Total Cell Count [5]: 196
Population Apoptotic (%) [6]: 42%
Population Fragmented Nuclei (%) [6]: 12%
Population Healthy Nuclei (%) [6]: 81%
Population Hoechst High Intensity Objects (%) [6]: 5%
Population Membrane Permeable-Phenotype (%) [6]: 13%
Population Mitochondria Different-Phenotype (%) [6]: 23%
Population Mitotic Cells (%) [6]: 57%
Population Normal (%) [6]: 94%
Population Pyknosed Nuclei (%) [6]: 5%
Population Tubulin-Different-Phenotype (%) [6]: 11%
Total Cell Count [6]: 163
Population Apoptotic (%) [7]: 9%
Population Fragmented Nuclei (%) [7]: 3%
Population Healthy Nuclei (%) [7]: 91%
Population Hoechst High Intensity Objects (%) [7]: 1%
Population Membrane Permeable-Phenotype (%) [7]: 6%
Population Mitochondria Different-Phenotype (%) [7]: 19%
Population Mitotic Cells (%) [7]: 90%
Population Normal (%) [7]: 98%
Population Tubulin-Different-Phenotype (%) [7]: 29%
Total Cell Count [7]: 268
Population Apoptotic (%) [8]: 50%
Population Fragmented Nuclei (%) [8]: 6%
Population Healthy Nuclei (%) [8]: 88%
Population Hoechst High Intensity Objects (%) [8]: 7%
Population Membrane Permeable-Phenotype (%) [8]: 9%
Population Mitochondria Different-Phenotype (%) [8]: 45%
Population Mitotic Cells (%) [8]: 50%
Population Normal (%) [8]: 92%
Population Pyknosed Nuclei (%) [8]: 5%
Population Tubulin-Different-Phenotype (%) [8]: 25%
Total Cell Count [8]: 175

CCCS(=O)(=O)c1nc(NC2CC2)cc(-c2ccc3c(ccn3C3CC(C)(C)NC(C)(C)C3)c2)n1
Population Apoptotic (%) [1]: 39%
Population Fragmented Nuclei (%) [1]: 16%
Population Healthy Nuclei (%) [1]: 62%
Population Hoechst High Intensity Objects (%) [1]: 6%
Population Membrane Permeable-Phenotype (%) [1]: 8%
Population Mitochondria Different-Phenotype (%) [1]: 30%
Population Mitotic Cells (%) [1]: 60%
Population Normal (%) [1]: 93%
Population Pyknosed Nuclei (%) [1]: 21%
Population Tubulin-Different-Phenotype (%) [1]: 24%
Total Cell Count [1]: 588
Population Apoptotic (%) [2]: 38%
Population Fragmented Nuclei (%) [2]: 14%
Population Healthy Nuclei (%) [2]: 71%
Population Hoechst High Intensity Objects (%) [2]: 5%
Population Membrane Permeable-Phenotype (%) [2]: 5%
Population Mitochondria Different-Phenotype (%) [2]: 41%
Population Mitotic Cells (%) [2]: 61%
Population Normal (%) [2]: 94%
Population Pyknosed Nuclei (%) [2]: 13%
Population Tubulin-Different-Phenotype (%) [2]: 29%
Total Cell Count [2]: 1044
Population Apoptotic (%) [3]: 86%
Population Fragmented Nuclei (%) [3]: 83%
Population Healthy Nuclei (%) [3]: 0%
Population Hoechst High Intensity Objects (%) [3]: 6%
Population Membrane Permeable-Phenotype (%) [3]: 0%
Population Mitochondria Different-Phenotype (%) [3]: 0%
Population Mitotic Cells (%) [3]: 13%
Population Normal (%) [3]: 93%
Population Pyknosed Nuclei (%) [3]: 16%
Population Tubulin-Different-Phenotype (%) [3]: 0%
Total Cell Count [3]: 142
Population Apoptotic (%) [4]: 92%
Population Fragmented Nuclei (%) [4]: 75%
Population Healthy Nuclei (%) [4]: 4%
Population Hoechst High Intensity Objects (%) [4]: 7%
Population Membrane Permeable-Phenotype (%) [4]: 100%
Population Mitochondria Different-Phenotype (%) [4]: 38%
Population Mitotic Cells (%) [4]: 7%
Population Normal (%) [4]: 92%
Population Pyknosed Nuclei (%) [4]: 19%
Population Tubulin-Different-Phenotype (%) [4]: 84%
Total Cell Count [4]: 101
Population Apoptotic (%) [5]: 50%
Population Fragmented Nuclei (%) [5]: 16%
Population Healthy Nuclei (%) [5]: 67%
Population Hoechst High Intensity Objects (%) [5]: 10%
Population Membrane Permeable-Phenotype (%) [5]: 5%
Population Mitotic Cells (%) [5]: 50%
Population Normal (%) [5]: 89%
Population Pyknosed Nuclei (%) [5]: 16%
Population Tubulin-Different-Phenotype (%) [5]: 9%
Total Cell Count [5]: 749
Population Apoptotic (%) [6]: 22%
Population Fragmented Nuclei (%) [6]: 15%
Population Healthy Nuclei (%) [6]: 66%
Population Hoechst High Intensity Objects (%) [6]: 5%
Population Membrane Permeable-Phenotype (%) [6]: 10%
Population Mitochondria Different-Phenotype (%) [6]: 21%
Population Mitotic Cells (%) [6]: 77%
Population Normal (%) [6]: 94%
Population Pyknosed Nuclei (%) [6]: 18%
Population Tubulin-Different-Phenotype (%) [6]: 29%
Total Cell Count [6]: 1113
Population Apoptotic (%) [7]: 86%
Population Fragmented Nuclei (%) [7]: 80%
Population Healthy Nuclei (%) [7]: 0%
Population Hoechst High Intensity Objects (%) [7]: 6%
Population Membrane Permeable-Phenotype (%) [7]: 100%
Population Mitochondria Different-Phenotype (%) [7]: 25%
Population Mitotic Cells (%) [7]: 13%
Population Normal (%) [7]: 93%
Population Pyknosed Nuclei (%) [7]: 18%
Population Tubulin-Different-Phenotype (%) [7]: 100%
Total Cell Count [7]: 151
Population Apoptotic (%) [8]: 90%
Population Fragmented Nuclei (%) [8]: 73%
Population Healthy Nuclei (%) [8]: 10%
Population Hoechst High Intensity Objects (%) [8]: 7%
Population Membrane Permeable-Phenotype (%) [8]: 96%
Population Mitochondria Different-Phenotype (%) [8]: 75%
Population Mitotic Cells (%) [8]: 10%
Population Normal (%) [8]: 92%
Population Pyknosed Nuclei (%) [8]: 15%
Population Tubulin-Different-Phenotype (%) [8]: 96%
Total Cell Count [8]: 104
Population Apoptotic (%) [9]: 37%
Population Fragmented Nuclei (%) [9]: 16%
Population Healthy Nuclei (%) [9]: 69%
Population Hoechst High Intensity Objects (%) [9]: 6%
Population Membrane Permeable-Phenotype (%) [9]: 5%
Population Mitochondria Different-Phenotype (%) [9]: 15%
Population Mitotic Cells (%) [9]: 62%
Population Normal (%) [9]: 93%
Population Pyknosed Nuclei (%) [9]: 14%
Population Tubulin-Different-Phenotype (%) [9]: 14%
Total Cell Count [9]: 831
Population Apoptotic (%) [10]: 58%
Population Fragmented Nuclei (%) [10]: 11%
Population Healthy Nuclei (%) [10]: 68%
Population Hoechst High Intensity Objects (%) [10]: 8%
Population Membrane Permeable-Phenotype (%) [10]: 24%
Population Mitochondria Different-Phenotype (%) [10]: 17%
Population Mitotic Cells (%) [10]: 41%
Population Normal (%) [10]: 91%
Population Pyknosed Nuclei (%) [10]: 20%
Population Tubulin-Different-Phenotype (%) [10]: 23%
Total Cell Count [10]: 1197
Population Apoptotic (%) [11]: 90%
Population Fragmented Nuclei (%) [11]: 81%
Population Healthy Nuclei (%) [11]: 1%
Population Hoechst High Intensity Objects (%) [11]: 7%
Population Membrane Permeable-Phenotype (%) [11]: 100%
Population Mitochondria Different-Phenotype (%) [11]: 37%
Population Mitotic Cells (%) [11]: 9%
Population Normal (%) [11]: 92%
Population Pyknosed Nuclei (%) [11]: 16%
Population Tubulin-Different-Phenotype (%) [11]: 75%
Total Cell Count [11]: 198
Population Apoptotic (%) [12]: 80%
Population Fragmented Nuclei (%) [12]: 73%
Population Healthy Nuclei (%) [12]: 15%
Population Hoechst High Intensity Objects (%) [12]: 8%
Population Membrane Permeable-Phenotype (%) [12]: 97%
Population Mitochondria Different-Phenotype (%) [12]: 81%
Population Mitotic Cells (%) [12]: 19%
Population Normal (%) [12]: 91%
Population Pyknosed Nuclei (%) [12]: 10%
Population Tubulin-Different-Phenotype (%) [12]: 94%
Total Cell Count [12]: 131
